From PMC10851409 (ACS Omega, 2024)

Experiments:
[1] = biological target: T1, bovine serum albumin (BSA) (Bos taurus, UniProt P02769); experiment: Steady-state fluorescence quenching of BSA; type: binding; details: for Number of binding sites n / Stern–Volmer constant Ksv / Bimolecular quenching rate parameter kq: 298 K; for Stern–Volmer constant Ksv: pH 7.4; for Bimolecular quenching rate parameter kq: τo = 10^–8 s; for Fluorescence quenching mechanism: BSA fluorescence, kq compared with 2.0 × 10^10 m^–1 s^–1
T1 sequence (P02769 25-607): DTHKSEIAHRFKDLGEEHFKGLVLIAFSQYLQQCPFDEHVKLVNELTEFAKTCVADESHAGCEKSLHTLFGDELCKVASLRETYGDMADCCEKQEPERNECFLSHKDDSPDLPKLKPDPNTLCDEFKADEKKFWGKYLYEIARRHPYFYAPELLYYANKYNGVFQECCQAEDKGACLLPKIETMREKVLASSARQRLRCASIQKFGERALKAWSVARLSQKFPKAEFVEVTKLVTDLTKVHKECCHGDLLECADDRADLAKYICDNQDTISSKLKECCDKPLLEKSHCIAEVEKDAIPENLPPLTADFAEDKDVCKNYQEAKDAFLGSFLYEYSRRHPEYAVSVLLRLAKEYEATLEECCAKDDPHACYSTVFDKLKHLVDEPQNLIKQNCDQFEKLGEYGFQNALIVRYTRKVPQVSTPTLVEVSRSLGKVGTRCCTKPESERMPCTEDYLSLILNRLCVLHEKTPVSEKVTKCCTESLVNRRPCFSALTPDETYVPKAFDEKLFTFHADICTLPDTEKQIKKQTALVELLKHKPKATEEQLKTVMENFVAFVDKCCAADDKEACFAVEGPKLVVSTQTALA
In short: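 BSA stock in PBS pH 7.4, with concentration set from absorbance (ε 43,824 M–1 cm–1); test compounds from DMSO stocks, 2.46–22.22 μM. Emission recorded in a 1.0 cm quartz cuvette at 298 K with excitation at 280 nm and 5 nm excitation/emission bandwidths. Stern–Volmer and modified Stern–Volmer plots analysed; kq calculated using τo of 10–8 s for native BSA.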

Plasmodium falciparum = details: read-out: IC50 antiplasmodial; P. falciparum; cited from earlier work
[2] = biological target: T1, bovine serum albumin (BSA); experiment: Time-resolved fluorescence decay of BSA; type: binding; details: 298 K; for α1 / α2 / α3 / τ1 / τ2 / τ3: triexponential fitting
In short: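 Time-correlated single-photon counting with pulsed nanosecond LED excitation at 280 nm, 298 K. Instrument response recorded with a scattering solution; 114 ps per channel. Decays fitted as a sum of exponentials by nonlinear least-squares reconvolution, with pre-exponential factors normalized to 1 and errors taken as three standard deviations. Fit judged by χ2 and weighted residuals; average lifetime from triexponential fits.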

[3] = biological target: T1, bovine serum albumin (BSA); experiment: UV–vis absorption titration of BSA; type: binding; details: pH 7.4; for Enthalpy ΔH / Entropy ΔS: from Kb at 298 and 308 K
In short: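 Peltier-thermostatted spectrophotometer, 1 cm quartz cell, 1 nm slit, spectra over 200–500 nm. BSA in PBS pH 7.4 titrated with test compound (2.46–22.22 μM) and read at 279 nm; ligand-alone absorbance also recorded. Run at 298 and 308 K. Kb taken from the […] of the Benesi–Hildebrand plot, A0/(A–A0) versus 1/[compound]; thermodynamic parameters derived from Kb at both temperatures.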

Row | Number of binding sites n [1] | Stern–Volmer constant Ksv [1] | Bimolecular quenching rate parameter kq [1] | Fluorescence quenching mechanism [1] | τavg (average fluorescence lifetime of BSA) ([2]; ligand 2.46 μm) | α1 ([2]; ligand 2.46 μm) [%] | α2 ([2]; ligand 2.46 μm) [%] | α3 ([2]; ligand 2.46 μm) [%] | τ1 ([2]; ligand 2.46 μm) | τ2 ([2]; ligand 2.46 μm) | τ3 ([2]; ligand 2.46 μm) | τavg (average fluorescence lifetime of BSA) ([2]; ligand 9.52 μm) | α1 ([2]; ligand 9.52 μm) [%] | α2 ([2]; ligand 9.52 μm) [%] | α3 ([2]; ligand 9.52 μm) [%] | τ1 ([2]; ligand 9.52 μm) | τ2 ([2]; ligand 9.52 μm) | τ3 ([2]; ligand 9.52 μm) | τavg (average fluorescence lifetime of BSA) ([2]; ligand 16.09 μm) | α1 ([2]; ligand 16.09 μm) [%] | Structure (SMILES) | also measured
1 | 1 | 1.47 × 10^4 L mol^–1 | 1.47 × 10^12 | static quenching | 6.6 | 8.67 | 55.5 | 35.83 | 2.2687 | 5.696 | 7.962 | 6.7 | 13.49 | 84.08 | 2.43 | 2.6997 | 6.576 | 14.2863 | 6.8 | 9.59 | C[C@H]1C(=O)CC[C@@H]2[C@]1(C)CC[C@H]1[C@@]2(C)CC[C@@]2(C)[C@@H]3CC(C)(C)CC[C@]3(C)CC[C@]12C [friedelin] | IC50 (Plasmodium falciparum): 7.2 µM; α2 ([2]; ligand 16.09 μm): 86.56%; α3 ([2]; ligand 16.09 μm): 3.85%; τ1 ([2]; ligand 16.09 μm): 2.21; τ2 ([2]; ligand 16.09 μm): 6.354; τ3 ([2]; ligand 16.09 μm): 14.127; τavg (average fluorescence lifetime of BSA) ([2]; ligand 22.22 μm): 6.5; α1 ([2]; ligand 22.22 μm): 25.73%; α2 ([2]; ligand 22.22 μm): 71.9%; α3 ([2]; ligand 22.22 μm): 2.37%; τ1 ([2]; ligand 22.22 μm): 3.978; τ2 ([2]; ligand 22.22 μm): 7.1; τ3 ([2]; ligand 22.22 μm): 1.075; Gibbs free energy ΔG ([3]; 298 K): –20.52 kJ mol^–1; Gibbs free energy ΔG ([3]; 308 K): –19.22 kJ mol^–1; Enthalpy ΔH [3]: –59.26 kJ mol^–1; Entropy ΔS [3]: –0.13 kJ mol^–1
2 | 1 | 2.57 × 10^4 L mol^–1 | 2.57 × 10^12 | static quenching | 6.2 | 26.45 | 67.78 | 5.77 | 2.971 | 6.871 | 0.8793 | 6.2 | 30.06 | 64.04 | 5.91 | 3.0512 | 6.967 | 0.8022 | 6.1 | 28.92 | CC(C)=CCc1c(O)c(CC=C(C)C)c2oc3c(O)ccc(O)c3c(=O)c2c1O [gartanin] | α2 ([2]; ligand 16.09 μm): 64.86%; α3 ([2]; ligand 16.09 μm): 6.22%; τ1 ([2]; ligand 16.09 μm): 2.945; τ2 ([2]; ligand 16.09 μm): 6.882; τ3 ([2]; ligand 16.09 μm): 0.8547; τavg (average fluorescence lifetime of BSA) ([2]; ligand 22.22 μm): 6.2; α1 ([2]; ligand 22.22 μm): 30.4%; α2 ([2]; ligand 22.22 μm): 60.86%; α3 ([2]; ligand 22.22 μm): 8.74%; τ1 ([2]; ligand 22.22 μm): 3.254; τ2 ([2]; ligand 22.22 μm): 7.004; τ3 ([2]; ligand 22.22 μm): 0.9952; Gibbs free energy ΔG ([3]; 298 K): –24.28 kJ mol^–1; Gibbs free energy ΔG ([3]; 308 K): –23.68 kJ mol^–1; Enthalpy ΔH [3]: –42.16 kJ mol^–1; Entropy ΔS [3]: –0.06 kJ mol^–1
